Screening data: PubChem BioAssay, several laboratories
The full list was thinned out, with hits kept by preference.
CHOP UPR activ = activators of apoptotic arm of unfolded protein response (CHOP). AID 449763. actives 0.34% (n = 330,000). activation, % at 10 µM. CHO-CHOP luciferase reporter, UPR activation, luminescence; percent of tunicamycin response over DMSO baseline;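 active = at 10 µM dose, activation of 40% or more, normalized to positive control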
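assay system = CHO CHOP reporter cells | amount = 500 CHO-CHOP cells per well | buffer or medium = F12 with 10% FBS | incubation = 16-18 h cell attachment, then 6 h compound exposure, 37 °C | detection = luminescence read with Steady-Glo | read-out = percent activation relative to tunicamycin control | controls = tunicamycin high control, DMSO low control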
XBP1 UPR activ = activators of adaptive arm of unfolded protein response (XBP1); CHO-XBP1 luciferase reporter, IRE1-XBP1 UPR activation, luminescence; percent of tunicamycin response, DMSO as zero; AID 463104; activation, % at 20 µM; actives 0.33% (n = 330,000);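 active = versus positive control, 20 µM dose yields 30% or more activation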
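Material: CHO-XBP1 cells stably carrying IRE1-XBP1-driven luciferase reporter | Medium: F12 with 10% serum | Compound dosing: 20 µM single concentration, DMSO 1% | Incubation: Overnight seeding at 37 °C, 6 h compound treatment at 37 °C | Detection: Steady-Glo luminescence read | Read-out basis: % activation of reporter signal versus tunicamycin and DMSO controls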
Bfl-1 A1 inh = inhibitors of the anti-apoptotic protein A1, read as caspase activation; actives 0.066% (n = 330,000); MEF A1-2A-BIM cells, Caspase-Glo 3/7 luminescence, 3 h; percent of clofoctol response, vehicle zero; AID 2462; caspase activation, % (no concentration beside the values);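 active = over half of replicate activation scores above 10%, or exactly half above 10 with the replicate mean above 10; inconclusive = replicate mean below 10 yet half the replicates above 10; inactive = over half of replicates below 10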
CHOP inhibitor = CHOP inhibition in unfolded protein response. inhibition, % at 10 µM. actives 3.8% (n = 220,000). AID 2732. CHO-K1 CHOP-promoter luciferase, tunicamycin-induced, 15-18 h;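 active = compounds that reduced the stress-induced luciferase reporter signal by more than about 70% of percent inhibition, limit read from the data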
CHOP UPR conf = confirmation of apoptotic unfolded protein response (CHOP) activators; AID 463112; CHO-CHOP cells, CHOP-luciferase reporter luminescence; percent of tunicamycin response, DMSO as zero; actives 64% (n = 1,000); shares compounds with CHOP UPR activ; activation, % at 10 µM; in the data active = activation above about 33%
Of the large screens only hits and unclear results are named; the others gave an inactive call (follow-up assays come after a bar, where shown).

COc1cccc(N2CCN(C3CC(=O)N(c4ccc(C)c(Cl)c4)C3=O)CC2)c1 (stereo not given)	none
CC(NC(=O)C12CC3CC(CC(C3)C1)C2)C(=O)NN=Cc1ccc([N+](=O)[O-])o1 (stereo not given)	CHOP UPR activ 197 (no result: CHOP inhibitor) | CHOP UPR conf inactive
CC1(C)C2CC[C@]3(C)C(CC=C4[C@@H]5C[C@@](C)(CO)[C@@H]6C[C@@]5(CC[C@]43C)C(=O)O6)[C@@]2(C)CC[C@@H]1O (stereo not given in full)	none (no result: CHOP inhibitor)
Cc1ccc(NC(=O)Cn2ncc(Cl)c(Cl)c2=O)cc1S(=O)(=O)N1CCCCC1	CHOP UPR activ 88, Bfl-1 A1 inh inconclusive (no result: CHOP inhibitor) | CHOP UPR conf 57
O=C(Nc1ccc2oc(-c3ccc4ccccc4c3)nc2c1)c1ccc2c(c1)OCCO2	CHOP UPR activ 40, XBP1 UPR activ 200 | CHOP UPR conf 105
CCOC(=O)C(=Cc1ccc(F)cc1)C(=O)OCC	CHOP UPR activ 122 | CHOP UPR conf 140
COc1cc(OC)cc(C(=O)NC(=S)Nc2cc3oc4ccccc4c3cc2OC)c1	CHOP UPR activ 101 | CHOP UPR conf 74
Cc1ccc(-c2nc(SCC(=O)Nc3cc(C)on3)c3c(=O)n(C)c(=O)n(C)c3n2)cc1	CHOP UPR activ 58 (no result: CHOP inhibitor) | CHOP UPR conf 104
Oc1ccccc1C1Nc2cccc3cccc(c23)N1	none
COCc1cccc(C2=CC(=O)C[C@H](c3ccc(F)cc3)C2)c1	none (no result: CHOP inhibitor)
CCCCn1c(/C=N/Nc2nc3ccccc3[nH]2)nc2ccccc21	CHOP UPR activ 113 | CHOP UPR conf 294
COc1cc(/C=C(\C#N)c2nc3ccccc3[nH]2)cc(Br)c1OCc1ccccc1	none
O=C(Nc1ccnn1C1CCN(Cc2cc(Cl)ccc2O)CC1)C1CC1	none (no result: CHOP inhibitor)
CCNc1ccccc1CP(=O)(c1ccccc1)c1ccccc1O (stereo not given)	CHOP UPR activ 186 (no result: CHOP inhibitor) | CHOP UPR conf 37
Cn1c(O)c(N=Nc2ccccc2)c2ccccc21	none (no result: CHOP inhibitor)
CC1=NOC(=O)/C1=C\c1ccc(-c2ccc(Cl)cc2Cl)o1	CHOP UPR activ 106, CHOP inhibitor 112 (no result: Bfl-1 A1 inh) | CHOP UPR conf 110
Cc1ccc(OCC(=O)NNC(=O)Nc2ccc(Cl)cc2)c(Br)c1	none (no result: CHOP inhibitor)
COc1ccc(C(=O)Sc2ccc(Cl)cc2)cc1OC	CHOP UPR activ 87 | CHOP UPR conf 58
O=C(c1ccc(F)c(S(=O)(=O)N2CCOCC2)c1)N1CCN(c2ncccn2)CC1	none (no result: CHOP inhibitor)
C=CCn1c(O)c(N=NC(=S)Nc2ccccc2F)c2cc(S(=O)(=O)N3CCOCC3)ccc21	CHOP UPR activ 88 | CHOP UPR conf 121
COc1ccc(-n2ncc(Cl)c(Cl)c2=O)cc1	CHOP UPR activ 50 (no result: Bfl-1 A1 inh) | CHOP UPR conf inactive
c1ccc(CSC2=NNC(c3ccccn3)S2)cc1 (stereo not given)	CHOP UPR activ 240 | CHOP UPR conf 313
CCCN(C1CCS(=O)(=O)C1)S(=O)(=O)c1cc(OC)ccc1OC (stereo not given)	none (no result: CHOP inhibitor)
CCOc1cc(/C=C2\CN(CC)C/C(=C\c3ccc(O)c(OCC)c3)C2=O)ccc1O	CHOP UPR activ 78 (no result: CHOP inhibitor) | CHOP UPR conf 86
Cc1cc(O)c(-c2cc(O)c(C)cc2O)cc1O	CHOP UPR activ 74 | CHOP UPR conf 136
CC(NC(=O)c1ccc([N+](=O)[O-])o1)C12CC3CC(CC(C3)C1)C2 (stereo not given)	CHOP UPR activ 85 (no result: CHOP inhibitor) | CHOP UPR conf inactive
COC(=O)C1=C(C)N(Cc2ccccc2)C(=NCCN2CCOCC2)N[C@H]1CCc1ccccc1	none (no result: CHOP inhibitor)
O=C(O)/C=C/C(=O)c1ccc2c(c1)CCc1ccccc1-2	CHOP UPR activ 126 (no result: CHOP inhibitor) | CHOP UPR conf inactive
COc1cc(/C=C/C(=O)OCC(=O)NCCC2=CCCCC2)ccc1O	none
O=C1C=C(N2CCCCC2)c2ccccc2C1=O	CHOP UPR activ 76 (no result: CHOP inhibitor) | CHOP UPR conf inactive
COc1ccc2[nH]c3c(c2c1)CCN1C(=O)C(CC(=O)NCc2ccc(OC)c(OC)c2)C[C@H](C(=O)N2CCCCC2)[C@@]31CCc1ccccc1 (stereo not given in full)	none (no result: Bfl-1 A1 inh, CHOP inhibitor)
CN(C)C(=O)CSc1cccc2cccnc12	CHOP UPR activ 214 | CHOP UPR conf 205
CCN(CC)C(=O)[C@H]1CC(CC(=O)NCc2ccco2)C(=O)N2CCc3c([nH]c4ccc(OC)cc34)[C@]12C (stereo not given in full)	none (no result: Bfl-1 A1 inh, CHOP inhibitor)
CCc1c(C)sc(NC(=O)c2cccs2)c1C#N	CHOP UPR activ 50 | CHOP UPR conf inactive
CC1CCCCC1NC(=O)c1ccc(NC2=NC3CS(=O)(=O)CC3S2)cc1 (stereo not given)	none (no result: CHOP inhibitor)
O=C(CCCN1C(=O)c2ccccc2C1=O)Nc1c(C(=O)C2CC2)oc2ccccc12	none
O=C(Nc1nnc(-c2ccc3c(c2)CCCC3)o1)c1c(F)cccc1F	none
O=C(NC1CCCC(C(F)(F)F)C1)c1ccc([N+](=O)[O-])o1 (stereo not given)	CHOP UPR activ 64 (no result: CHOP inhibitor) | CHOP UPR conf inactive
O=C(c1ccccc1)c1c[nH]c(C(=O)NNc2cccc(Cl)n2)c1	none
COc1ccc(C2Nc3ccc4ccccc4c3-c3c2c(=O)oc2ccccc32)cc1 (stereo not given)	CHOP UPR activ 49, XBP1 UPR activ 134, Bfl-1 A1 inh 8.7 | CHOP UPR conf 47
Cc1ccc2c(c1)c(N=Nc1ccc([N+](=O)[O-])cc1)c(O)n2C	CHOP UPR activ 73, XBP1 UPR activ 99 (no result: CHOP inhibitor) | CHOP UPR conf inactive
CCN(CC)C(=O)[C@H]1C[C@H](CC(=O)NC/C=C(\C)CCC=C(C)C)C(=O)N2CCc3c([nH]c4cc(-c5ccco5)ccc34)[C@]12C	none (no result: Bfl-1 A1 inh, CHOP inhibitor)
Cc1ccc(Sc2c([N+](=O)[O-])c(=O)n(C)c3ccccc23)cc1	CHOP UPR activ 101 (no result: CHOP inhibitor) | CHOP UPR conf 99
CC(=O)N(C)Cc1ccc(C(=O)CCl)cc1	CHOP UPR activ 94, CHOP inhibitor 105 | CHOP UPR conf inactive
COc1cc(C(=O)OCC(=O)c2ccccc2)cc2c1OCCO2	none (no result: CHOP inhibitor)
CCSC1(SCC)N=C(N)C2(C#N)C(c3ccc(OC)c(OC)c3OC)C12C#N (stereo not given)	CHOP UPR activ 214 | CHOP UPR conf 307
C=CCC1(NCc2ccco2)CCN(CC)CC1	none
CCOC(=O)C(=Cc1ccc(-n2ccnc2)cc1)C(=O)OCC	CHOP UPR activ 188 | CHOP UPR conf 142
CC1=C/C(=N\OC(=O)/C=C/c2ccccc2)C(C)=CC1=O	CHOP UPR activ 107 | CHOP UPR conf 41
CCOc1ccc2nc(Cl)c(C3CC(c4ccccc4)=NN3C(=O)c3ccco3)cc2c1 (stereo not given)	CHOP UPR activ 124, XBP1 UPR activ 122, CHOP inhibitor 96 | CHOP UPR conf inactive
CN(C)C(=O)Cn1cnc2c(cnn2-c2ccc(F)cc2)c1=O	none (no result: CHOP inhibitor)
COc1ccc2c(c1)c(/C=N/Nc1nc3ccccc3[nH]1)c(C)n2C	CHOP UPR activ 287 | CHOP UPR conf inactive
N#Cc1cc([N+](=O)[O-])ccc1NC(=O)COC(=O)CC1CCCC1	none
COc1cc(NC(=O)CNc2cccc(S(=O)(=O)N3CCOCC3)c2)cc(OC)c1	CHOP UPR activ 41 (no result: Bfl-1 A1 inh, CHOP inhibitor) | CHOP UPR conf inactive
CC1CC1C(=O)N1CCN(S(=O)(=O)c2cccc(F)c2)CC1 (stereo not given)	none (no result: CHOP inhibitor)
O=C1CCCN1CCC(=O)N1CCCC(CO)(Cc2ccccc2)C1 (stereo not given)	none (no result: CHOP inhibitor)
